Activity calls are given as the source filed them. The rule behind the calls is not given here.
Legend:
Rattus norvegicus [1] = test: In vivo protection against pentylenetetrazole-induced convulsions in the rat.; format: functional
In short: (§1)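 Rats in groups of 10, food-deprived 24 h, given 4–6 graded doses of compound orally (or ip where noted). PTZ at 23 mg/kg was injected iv into the caudal vein 60 min later. Protection meant no clonic seizure lasting at least 5 s. The number protected was counted and the ED50 estimated.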

Rattus norvegicus [2] = test: Hypotensive activity in saline-loaded spontaneously hypertensive rats following 100 mg/kg p.o. administration.; format: functional; set-up: unit not given beside the values; details: route oral
In short: (§2)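 Male Okamoto SH rats, about 300 g, gavaged with compound suspended in 2% boiled starch, with 0.9% NaCl loading at 25 mL/kg, at 0 h. An identical dose without saline followed at 24 h. Mean arterial pressure was taken by iliac artery puncture under local lidocaine at 28 h. Values are from one to three rats.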

[3] = biological target: T1, GABA-A receptor; anion channel (Rattus norvegicus) (UniProt O09028+P15431+P18506+P18508+P19969+P20236+P23574+P23576+P28471+P28473+P30191+P62813+P63079+P63138+Q91ZM7+Q9ES14); test: In vitro inhibition of [3H]diazepam binding towards Benzodiazepine receptor at 1 uM; format: protein-complex assay
Rattus norvegicus [4] = organism: Rattus norvegicus; test: Anxiolytic activity for protection against pentylenetetrazole-induced convulsions.; format: functional, organism-based; in short: as §1
Rattus norvegicus [5] = organism: Rattus norvegicus; test: Anxiolytic activity for protection against pentylenetetrazole-induced convulsions in experiment 1; format: functional; in short: as §1
Rattus norvegicus [6] = organism: Rattus norvegicus; test: Anxiolytic activity for protection against pentylenetetrazole-induced convulsions in experiment 2; format: functional; in short: as §1
[7] = biological target: GABA-A receptor; anion channel; test: In vitro for inhibition of [3H]diazepam towards Benzodiazepine receptor from rat; format: protein-complex assay
In short: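 Rat frontal cortex homogenized in ice-cold 0.32 M sucrose; crude P2 synaptosomal fraction resuspended in 50 mM Tris-HCl pH 7.4. IC50 read graphically from % inhibition vs log concentration plots.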

[8] = biological target: T1, GABA-A receptor; anion channel (Rattus norvegicus); test: In vitro percent inhibition of [3H]diazepam binding to rat GABA-A benzodiazepine receptor at 1 uM; format: protein-complex assay
Rattus norvegicus [9] = test: Hypotensive activity evaluated as mean arterial blood pressure (MABP) in saline-loaded spontaneously hypertensive rats dosed (per oral) at 25 mg/kg; format: functional; in short: as §2
Rattus norvegicus [10] = organism: Rattus norvegicus; test: Average reduction in blood pressure over control (4 rats) at 2 hr in spontaneous hypertensive rats; format: functional
In short: (§3)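 Conscious cannulated male Okamoto SH rats, 300–350 g, dosed po with vehicle (2% boiled starch) or compound at 1, 5, 10 and 25 mg/kg. A second po dose was given 20 h later, and pressure was recorded continuously for 4 h. The value is the mean reduction against controls at 2 and 4 h, n = 4.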

Rattus norvegicus [11] = organism: Rattus norvegicus; test: Average reduction in blood pressure over control (4 rats) at 4 hr in spontaneous hypertensive rats; format: functional; in short: as §3
Rattus norvegicus [12] = test: Compound was evaluated for anxiolytic activity for protection against pentylenetetrazole-induced convulsions; No activity at 50 mg/Kg; format: functional, organism-based; in short: as §1
Rattus norvegicus [13] = test: Compound was evaluated for anxiolytic activity for protection against pentylenetetrazole-induced convulsions; no activity at 50 mg/kg; format: functional, organism-based; set-up: dose 50 mg/kg; in short: as §1
[14] = Rattus norvegicus, read-out: ED50

## Cc1cc2nnc(C)n2nc1-c1cccc(C(F)(F)F)c1
Rattus norvegicus [1]
  ED50: 13.8 mg/kg
Rattus norvegicus [2]
  MABP: 129
[3]
  inhibition: 26%

## CCc1nnc2ccc(-c3ccc(Cl)cc3)nn12
Rattus norvegicus [4]
  ED50: inactive
Rattus norvegicus [2]
  MABP: 141

## c1ccc(Cc2nnc3ccc(-c4ccccc4)nn23)cc1
Rattus norvegicus [4]
  ED50: inactive

## Cc1nnc2ccc(-c3cccc(Cl)c3)nn12
Rattus norvegicus [5]; [14]
  ED50: 8 mg/kg
[3]
  inhibition: 60%
Rattus norvegicus [6]
  ED50: 4.8 mg/kg
[7]
  IC50: 709 nM
[8]
  inhibition: 61%

## CCCC(C)(COC(N)=O)COC(N)=O
[3]
  inhibition: 1.8%

## CCc1nnc2ccc(-c3ccc(C(F)(F)F)cc3)nn12
Rattus norvegicus [1]
  ED50: ~50 mg/kg
Rattus norvegicus [2]
  MABP: 129
Rattus norvegicus [9]
  MABP: 157

## COCc1nnc2ccc(-c3cccc(C(F)(F)F)c3)nn12
Rattus norvegicus [1]
  ED50: 6.4 mg/kg
[3]
  inhibition: 23%

## Clc1ccc(-c2ccc3nnc(-c4ccccc4)n3n2)cc1
Rattus norvegicus [4]
  ED50: inactive

## Clc1ccc(-c2ccc3nncn3n2)cc1
Rattus norvegicus [5]; [14]
  ED50: 5.3 mg/kg
Rattus norvegicus [10]
  BP: -15 mmHg
Rattus norvegicus [2]
  MABP: 110
[3]
  inhibition: < 10%
Rattus norvegicus [6]
  ED50: 9.8 mg/kg
Rattus norvegicus [9]
  MABP: 136
Rattus norvegicus [11]
  BP: -17 mmHg

## Clc1ccccc1-c1ccc2nncn2n1
Rattus norvegicus [1]
  ED50: 18 mg/kg
Rattus norvegicus [2]
  MABP: 127

## Cc1cc2nncn2nc1-c1cccc(F)c1
Rattus norvegicus [4]
  ED50: inactive
Rattus norvegicus [2]
  MABP: 142

## Nc1cccc(-c2ccc3nncn3n2)c1
Rattus norvegicus [5]; [14]
  ED50: 15 mg/kg
[3]
  inhibition: 32%
Rattus norvegicus [6]
  ED50: 16.6 mg/kg

## COc1cccc(-c2ccc3nnc(C)n3n2)c1
[3]
  inhibition: 74%
[7]
  IC50: 309 nM

## Cc1cc(-c2ccc(F)cc2)nn2c(C)nnc12
Rattus norvegicus [4]
  ED50: inactive
Rattus norvegicus [2]
  MABP: 126
[3]
  inhibition: < 10%

## ClCc1nnc2ccc(-c3ccccc3)nn12
[3]
  inhibition: 45%
Rattus norvegicus [12]
  ED50: inactive
[8]
  inhibition: 47%

## Cc1nnc2ccc(-c3cccc([N+](=O)[O-])c3)nn12
Rattus norvegicus [1]
  ED50: 11.6 mg/kg
[3]
  inhibition: 53%

## Fc1cccc(-c2ccc3nncn3n2)c1
Rattus norvegicus [1]
  ED50: 5.5 mg/kg

## c1ccc(-c2ccc3nncn3n2)cc1
Rattus norvegicus [5]; [14]
  ED50: 9 mg/kg
[3]
  inhibition: 23%
Rattus norvegicus [6]
  ED50: 4.8 mg/kg

## FC(F)(F)c1cccc(-c2ccc3nnc(C(F)(F)F)n3n2)c1
Rattus norvegicus [4]
  ED50: inactive
[3]
  inhibition: 60%

## Cc1nnc2ccc(-c3cccc(N)c3)nn12
Rattus norvegicus [1]
  ED50: 12 mg/kg
[3]
  inhibition: 60%
[7]
  IC50: 510 nM
[8]
  inhibition: 58%

## Cc1nnc2ccc(-c3ccccc3)nn12
Rattus norvegicus [5]; [14]
  ED50: 2.3 mg/kg
[3]
  inhibition: 55%
Rattus norvegicus [6]
  ED50: 2.9 mg/kg
[7]
  IC50: 633 nM

## Cc1cccc(-c2ccc3nncn3n2)c1
Rattus norvegicus [1]
  ED50: ~50 mg/kg

## CNC1=Nc2ccc(Cl)cc2C(c2ccccc2)=[N+]([O-])C1 [CHLORDIAZEPOXIDE]
Rattus norvegicus [1]
  ED50: 1.7 mg/kg
[3]
  inhibition: 75%
[7]
  IC50: 248 nM

## Cc1cc2nncn2nc1-c1cccc(C(F)(F)F)c1
Rattus norvegicus [1]
  ED50: 12.9 mg/kg
[3]
  inhibition: 21%

## Cc1nnc2ccc(-c3cccc(F)c3)nn12
Rattus norvegicus [1]
  ED50: 3.1 mg/kg
[3]
  inhibition: 47%
[7]
  IC50: 1200 nM
[8]
  inhibition: 43%

## Cc1nnc2ccc(-c3ccc(Cl)c(Cl)c3)nn12
Rattus norvegicus [4]
  ED50: inactive

## Cc1nnc2ccc(-c3ccccc3Cl)nn12
Rattus norvegicus [1]
  ED50: 14 mg/kg
Rattus norvegicus [2]
  MABP: 123
[3]
  inhibition: < 10%

## Cl.Clc1cccc(Cl)c1NC1=NCCN1 [CLONIDINE HYDROCHLORIDE]
Rattus norvegicus [2]
  MABP: 102

## Fc1ccccc1-c1ccc2nncn2n1
Rattus norvegicus [1]
  ED50: 17 mg/kg
Rattus norvegicus [2]
  MABP: 112
[3]
  inhibition: 16%

## CN1C(=O)CN=C(c2ccccc2)c2cc(Cl)ccc21 [DIAZEPAM]
Rattus norvegicus [1]
  ED50: 1.8 mg/kg

## Clc1ccc(-c2ccc3nncn3n2)cc1Cl
Rattus norvegicus [4]
  ED50: inactive

## COc1ccc(-c2ccc3nnc(C)n3n2)cc1
Rattus norvegicus [4]
  ED50: inactive

## Cc1cc(-c2cccc(C(F)(F)F)c2)nn2c(C)nnc12
[3]
  inhibition: < 10%
Rattus norvegicus [12]
  ED50: inactive

## Cc1cc2nnc(C)n2nc1-c1ccc(F)cc1
Rattus norvegicus [4]
  ED50: inactive
[3]
  inhibition: < 10%

## CCCc1nnc2ccc(-c3ccccc3)nn12
Rattus norvegicus [2]
  MABP: 110
[3]
  inhibition: 38%
Rattus norvegicus [9]
  MABP: 145

## Cc1cc2nnc(C)n2nc1-c1cccc(F)c1
Rattus norvegicus [4]
  ED50: inactive
[3]
  inhibition: < 10%

## Cl.NNc1nncc2ccccc12 [HYDRALAZINE HYDROCHLORIDE]
Rattus norvegicus [9]
  MABP: 82

## Cc1nnc2ccc(-c3ccc(Cl)cc3)nn12
Rattus norvegicus [5]; [14]
  ED50: 9.9 mg/kg
[3]
  inhibition: 28%
Rattus norvegicus [6]
  ED50: 10 mg/kg

## Cc1cc2nncn2nc1-c1cccc(C#N)c1
Rattus norvegicus [1]
  ED50: 34 mg/kg
Rattus norvegicus [2]
  MABP: 88
Rattus norvegicus [9]
  MABP: 135

## CC(=O)Nc1cccc(-c2ccc3nnc(C)n3n2)c1
Rattus norvegicus [13]
  EC50: Not Active
[3]
  inhibition: 56%
[7]
  IC50: 633 nM

## Cc1cc2nncn2nc1-c1ccc(F)cc1
Rattus norvegicus [4]
  ED50: inactive
Rattus norvegicus [2]
  MABP: 105

## Clc1cccc(-c2ccc3nncn3n2)c1
Rattus norvegicus [1]
  ED50: 8.2 mg/kg
[3]
  inhibition: 30%
[7]
  IC50: 2250 nM

## FC(F)(F)c1ccc(-c2ccc3nncn3n2)cc1
Rattus norvegicus [1]
  ED50: 5.8 mg/kg
Rattus norvegicus [10]
  BP: -15 mmHg
Rattus norvegicus [2]
  MABP: 85
[3]
  inhibition: 21%
Rattus norvegicus [9]
  MABP: 136
Rattus norvegicus [11]
  BP: -12 mmHg

## COCc1nnc2ccc(-c3ccccc3)nn12
Rattus norvegicus [5]; [14]
  ED50: 9.5 mg/kg
[3]
  inhibition: < 10%
Rattus norvegicus [6]
  ED50: 6.4 mg/kg

## FC(F)(F)c1nnc2ccc(-c3ccccc3)nn12
Rattus norvegicus [5]; [14]
  ED50: 15 mg/kg
Rattus norvegicus [6]
  ED50: 18 mg/kg

## Cc1nnc2ccc(-c3ccc(F)cc3)nn12
Rattus norvegicus [5]
  ED50: 2 mg/kg
Rattus norvegicus [5]; [14]
  ED50: 3.4 mg/kg
[3]
  inhibition: 65%
[7]
  IC50: 589 nM
[8]
  inhibition: 64%

## CCCc1nnc2ccc(-c3cccc(C(F)(F)F)c3)nn12
Rattus norvegicus [4]
  ED50: inactive
Rattus norvegicus [2]
  MABP: 112
Rattus norvegicus [9]
  MABP: 165

## c1ccc(-c2ccc3nnc(-c4ccccc4)n3n2)cc1
Rattus norvegicus [4]
  ED50: inactive
[3]
  inhibition: 74%

## FC(F)(F)c1cccc(-c2ccc3nnc(CCl)n3n2)c1
[3]
  inhibition: 67%
Rattus norvegicus [12]
  ED50: inactive
[7]
  IC50: 391 nM

## O=[N+]([O-])c1cccc(-c2ccc3nncn3n2)c1
Rattus norvegicus [1]
  ED50: 22 mg/kg

## CCc1nnc2ccc(-c3cccc(C(F)(F)F)c3)nn12
Rattus norvegicus [1]
  ED50: 24 mg/kg
[3]
  inhibition: 73%
[7]
  IC50: 280 nM

## Cc1cccc(-c2ccc3nnc(C(F)(F)F)n3n2)c1
Rattus norvegicus [12]
  ED50: inactive

## Cc1cc(-c2cccc(C(F)(F)F)c2)nn2cnnc12
Rattus norvegicus [13]
  EC50: Not Active
Rattus norvegicus [2]
  MABP: 102
[3]
  inhibition: < 10%

## Fc1ccc(-c2ccc3nncn3n2)cc1
Rattus norvegicus [5]; [14]
  ED50: 5 mg/kg
Rattus norvegicus [10]
  BP: -26 mmHg
Rattus norvegicus [2]
  MABP: 88
[3]
  inhibition: 16%
Rattus norvegicus [6]
  ED50: 2.2 mg/kg
Rattus norvegicus [9]
  MABP: 123
Rattus norvegicus [11]
  BP: -31 mmHg

## Cc1cccc(-c2ccc3nnc(C)n3n2)c1
Rattus norvegicus [1]
  ED50: ~50 mg/kg
[3]
  inhibition: 68%

## Cc1nnc2ccc(-c3ccccc3F)nn12
Rattus norvegicus [1]
  ED50: 10.4 mg/kg
[3]
  inhibition: 37%
[7]
  IC50: 7450 nM
